Compound activity deposited in PubChem by several laboratories.
Most compounds without a hit are left out; they make up all but 1.9% or so of the library.
Rce1 inh – yeast Rce1p protease inhibitors, primary screen, biochemical, fluorescence, cell-free homogeneous; calls only; CAAX prenyl protease 2 (Saccharomyces cerevisiae (strain ATCC 204508 / S288c)), Q03530; hit rate 0.27% among 290,000; yeast membranes, quenched prenylated peptide cleavage fluorescence; AID 2563, 2010;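 active = fall in fluorescence gain of 50% or more versus controls, with final raw signal at or below 3038400; inconclusive = same 50% fall but final raw signal above 3038400; inactive = fall in fluorescence gain under 50%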;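 note: plate controls were neutral control wells for no effect and wells lacking membranes for full effect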
Target sequence (Q03530 whole entry, looked up): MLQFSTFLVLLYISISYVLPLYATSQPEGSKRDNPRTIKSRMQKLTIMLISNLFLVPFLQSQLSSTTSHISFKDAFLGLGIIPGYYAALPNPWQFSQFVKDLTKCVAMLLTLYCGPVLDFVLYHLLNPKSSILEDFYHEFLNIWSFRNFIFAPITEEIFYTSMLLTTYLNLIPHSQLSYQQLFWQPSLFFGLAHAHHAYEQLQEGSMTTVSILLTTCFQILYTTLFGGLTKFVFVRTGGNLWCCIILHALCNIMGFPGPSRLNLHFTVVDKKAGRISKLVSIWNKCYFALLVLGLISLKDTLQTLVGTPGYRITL
HCV core dimer – inhibitors of HCV core protein dimerization, primary screen, biochemical, TR-FRET, high-throughput; TR-FRET GST/Flag-core106 dimerization, 1536-well; inhibition, % at 5 µM; hit rate 0.33% among 300,000; AID 1899, 2009;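 active = inhibition above the mean of all tested compounds plus 3 SD, set per screening campaign, cut at about 45% in these data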
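test system = GST/Flag-tagged HCV core106 proteins | probe or stimulus = Eu donor and XL665 acceptor anti-tag antibodies | times = compound-protein-antibody incubation 4 h at 22.5 °C | signal = TR-FRET, excitation 340 nm, emission 617 and 671 nm | measure = percent inhibition of core106 dimerization signal | controls = wells lacking GST-core106 and wells with excess unlabelled core106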
DSG3 Ab inh – inhibitors of pemphigus antibody binding to DSG3, primary screen, biochemical, bead-based, flow cytometry, scFv-GFP; Desmoglein-3 (Homo sapiens), P32926; DSG3-coupled beads, scFv-anti-DSG3-GFP binding; stronger effect = lower value; binding (percent of control), % at 10 µM; hit rate 0.48% among 310,000; AID 588358, 2011;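 active = binding more than 3 SD below its plate's average and above zero; inconclusive = below that plate limit but binding exactly zero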
NadD block – inhibitors of S. aureus NadD, primary screen, biochemical, colorimetric, uHTS. Nicotinate-nucleotide adenylyltransferase NadD (Staphylococcus aureus N315). purified NadD enzyme, colorimetric absorbance read-out. inhibition, % at 20 µM. hit rate 0.78% among 360,000. AID 602399, 2012; in the data active = inhibition above about 26%
Tb MetRS inh – T. brucei MetRS inhibitors, primary screen, biochemical, luminescence; hit rate 0.4% among 360,000; methionyl-tRNA synthetase (Trypanosoma brucei brucei); purified T. brucei MetRS, ATP depletion, Kinase-Glo luminescence; inhibition, % at 11.9 µM;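 active = inhibition above a per-plate cutoff of the control wells' mean inhibition plus 3 SD, cut at about 5.5% in these data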;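 note: 0% = DMSO wells median and 100% = median of wells with control inhibitor compound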
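assay system = parasite MetRS enzyme | timing = 15 min preincubation, 2 h reaction, all 25 °C | evaluation = percent inhibition relative to median high and low control wells | medium = HEPES buffer containing pyrophosphatase, BSA, spermine, DTT | compound = single dose, 11.9 µM final nominal, 0.9% final DMSO | detection = Kinase-Glo luminescence, ATP depletion format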
TbMetRS confirm – T. brucei MetRS inhibitors, confirmation, biochemical, luminescence | T. brucei MetRS enzyme, luminescence (ATP depletion) | AID 624412, 2012 | inhibition, % at 11.9 µM | shares compounds with Tb MetRS inh | hit rate 93% among 1,400; in the data active = inhibition above about 7%
Jurkat cytotox – Jurkat T cell cytotoxicity, cytotoxicity control for T. brucei MetRS inhibitor project, luminescence, high throughput. shares compounds with Tb MetRS inh. Jurkat cells viability, ATP luminescence. inhibition, % at 8.3 µM. hit rate 12% among 1,400. AID 624413, 2012; in the data active = inhibition above about 15%;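 note: 0% = vehicle and 100% = reference inhibitor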
Tb MetRS inh FP – T. brucei MetRS inhibitors, orthogonal assay for T. brucei MetRS inhibitor project, biochemical, fluorescence polarization. shares compounds with Tb MetRS inh. purified T. brucei MetRS. inhibition, % at 11.9 µM. hit rate 44% among 1,400; in the data active = inhibition above about 17%;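 note: 0% = vehicle wells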
* hit, by the source's call; i = inactive; ? = inconclusive; . = not tested or not shown.

SMILES	Rce1 inh	HCV core dimer	DSG3 Ab inh	NadD block	Tb MetRS inh	TbMetRS confirm	Jurkat cytotox	Tb MetRS inh FP
O=C(O)c1cc(S(=O)(=O)NCCCN2CCCC2=O)ccc1Cl	.	.	118.2	-0.4	-0.1	.	.	.
CC1(OC(=O)C2CCCC2)C(=O)C=C2C=C(c3ccsc3)OC=C2C1=O (configuration not stated)	i	-1.8	91.8	24.2	0.4	.	.	.
N#Cc1nc(COc2ccc(Cl)cc2)oc1NCc1ccc2c(c1)OCO2	i	12.1	101.1	-5.7	5.7*	9.8*	1.1	11.9
CC(C)(C)C(=O)NC(=S)N1CCc2ccccc21	i	0.1	92.6	-8.9	-0.9	.	.	.
CCn1c(SCC(N)=O)nc2cc(S(=O)(=O)N3CCOCC3)ccc21	i	-3.7	105.3	-1.4	-0.7	.	.	.
CCCCCCNc1nc(Cl)nc(NC(C)(C)CO)n1	i	2.0	110.1	-2.9	-0.8	.	.	.
O=C(CSc1nnc2c(n1)[nH]c1ccccc12)NCc1ccco1	i	5.5	106.1	-0.7	8.3*	13.7*	8.8	7.2
Cc1cccc(Cn2cnc3c(nnn3Cc3ccc(Cl)cc3)c2=O)c1	i	8.6	91.0	-7.6	-1.2	.	.	.
COP(=O)(OC)C(Nc1cc(Cl)cc(Cl)c1)c1cccc(O)c1 (configuration not stated)	i	-9.3	83.5	-6.5	5.7*	14.5*	-0.6	4.0
C=CCNC(=S)NNC(=O)c1ccc(=O)n(Cc2ccc(Cl)cc2Cl)c1	i	-0.9	95.4	-0.1	34.5*	43.9*	6.0	32.5*
O=C(CC1SC(=Nc2ccccc2)N(Cc2ccccn2)C1=O)Nc1ccc(Br)cc1 (configuration not stated)	i	15.2	93.2	19.2	19.0*	37.9*	2.6	15.9
CCCc1cc(=O)[nH]c(SCC(=O)N2CCN(S(=O)(=O)c3ccccc3)CC2)n1	i	-2.1	97.6	-0.8	-0.2	.	.	.
COc1ccc(NC(=O)CSc2nnc(Cc3ccccc3)c(=O)n2N)cc1OC	i	0.9	102.7	1.2	-0.2	.	.	.
CC(C)NC(=O)C(c1ccc(F)cc1)N(C(=O)CCC(=O)Nc1ccccn1)C1CCCCC1 (configuration not stated)	i	3.5	97.7	-7.8	-1.2	.	.	.
CCOC(=O)Cc1cc(=O)n2[nH]c(C)c(C#N)c2n1	i	-6.1	125.3	6.2	-0.2	.	.	.
C=CCNC(=S)NNC(=O)CSc1nc2ccccc2s1	i	-1.5	98.8	4.2	7.6*	14.1*	3.8	0.7
COc1ccc(C(=O)N/C(=C\c2ccc3c(c2)OCO3)C(=O)NCCc2nc3ccccc3[nH]2)cc1	i	1.9	105.5	2.6	6.9*	11.2*	0.9	6.8
COc1ccc(CNC(=O)CSc2nc3ccc(C)cc3[nH]2)cc1OC	i	-12.3	118.0	-8.0	8.9*	20.9*	3.4	6.8
Cc1ccc(C)c(OCCn2cc(/C=C(\C#N)C(=O)NCC3CCCO3)c3ccccc32)c1 (configuration not stated)	i	5.4	102.3	-7.5	-0.8	.	.	.
Nc1ccc(C(=O)OCc2nc3c(ccc4ccccc43)[nH]2)cc1	i	-4.8	74.2	2.2	7.1*	10.5*	20.4*	10.5
CCNC(=S)NNC(=O)c1ccc(=O)n(Cc2ccccc2)c1	i	-1.6	103.3	-7.3	22.5*	37.2*	1.1	21.5*
Cn1c(=O)c2c(nc(CN3CCc4ccccc4C3)n2Cc2cccc(Cl)c2)n(C)c1=O	i	2.9	76.9	5.4	0.0	.	.	.
